{"data": "Measured values of several laboratories", "organism": "Staphylococcus aureus", "observed": "microbial growth", "note": "Lines come from different studies, so protocols differ."}
{"Compound": "CC(C)Oc1c(NC(=O)c2ccc(NC(=O)[C@H](CC(N)=O)NC(=O)c3ccc(NC(=O)c4ccc(NC(=O)c5ccc([N+](=O)[O-])cc5)cc4)cc3)cc2)ccc(C(=O)Nc2ccc(C(=O)O)cc2)c1O", "test system": "ATCC29213", "MIC": "> 64 µg/mL"}
{"Compound": "Cc1cc2c([nH]c3ccccc32)c2c1C(=O)C=CC2=O", "test system": "ATCC29213", "MIC": "64 µg/mL"}
{"Compound": "C=CC(=O)Nc1cccc(Oc2nc(Nc3ccc(N4CCN(C)CC4)cc3OC)ncc2Cl)c1", "test system": "NCTC8325", "MIC": "> 30 µM"}
{"Compound": "Cc1cc(C(=O)Nc2ccc(C(=O)N[C@@H](CC(N)=O)C(=O)Nc3ccc(C(=O)Nc4ccc(C(=O)Nc5ccc(C(=O)O)cc5)c(O)c4OC(C)C)cc3)cc2)ccc1C#N", "test system": "ATCC29213", "MIC": "2 µg/mL"}
{"Compound": "Cn1c(Nc2ccc(C(F)(F)F)cc2)nc2cc(Oc3ccnc(-c4ncc(C(F)(F)F)[nH]4)c3)ccc21", "test system": "NCTC8325", "MIC": "30 µM"}
{"Compound": "Cc1ccc(C)n1-c1ccc(-c2nnc(S)s2)cc1", "test": "broth dilution", "test system": "ATCC11632", "setting": "18 h", "MIC": "1 µg/mL"}
{"Compound": "Clc1ccccc1NCc1ccc(Oc2ccccn2)cc1", "MIC": "1.6 µg/mL"}
{"Compound": "Clc1ccccc1-c1nc2ccccc2[nH]1", "test": "broth dilution", "test system": "ATCC29213 MSSA", "MIC": "64 µg/mL"}
{"Compound": "COc1ccc2c(c1)CCc1c(C(=O)NCCc3nc4cc(C)ccc4[nH]3)n[nH]c1-2", "MIC": "> 128 µg/mL"}
{"Compound": "CC(C)Oc1c(NC(=O)c2ccc(NC(=O)[C@H](CC(N)=O)NC(=O)c3ccc(NC(=O)c4cccc(N)c4)cc3)cc2)ccc(C(=O)Nc2ccc(C(=O)O)cc2)c1O", "test system": "ATCC29213", "MIC": "> 64 µg/mL"}
{"Compound": "CCCCCCC#Cc1cncc(-c2nnc(SCc3ccc([N+](=O)[O-])o3)n2C2CC2)c1", "test system": "MRSA", "setting": "drug-resistant strain", "MIC": "≥ 20 µg/mL"}
{"Compound": "C[C@@H](Oc1cc(-n2cnc3ccc(CN4CCN(C)CC4)cc32)sc1C(N)=O)c1ccccc1C(F)(F)F", "test system": "NCTC8325", "MIC": "> 30 µM"}
{"Compound": "Fc1ccccc1NCc1ccc(Oc2ccccn2)cc1", "MIC": "1.6 µg/mL"}
{"Compound": "Cn1cc(C2=C(c3ccc(Cl)cc3Cl)C(=O)NC2=O)c2ccccc21", "test system": "NCTC8325", "MIC": "> 30 µM"}
{"Compound": "CO[C@H]1[C@H](O[C@H]([C@H]2O[C@@H](n3ccc(=O)[nH]c3=O)[C@H](O)[C@@H]2O)[C@H](NCCCNC(=O)[C@@H](NC(=O)[C@@H](NC(=O)N[C@H](C(=O)O)C(C)C)[C@@H]2CCN=C(N)N2)[C@@H](OC(=O)CCCCCCCCCCCCN(O)C(=N)N)C(C)C)C(=O)O)O[C@H](CN)[C@H]1O", "test system": "NEWMAN", "MIC": "18 µg/mL"}
{"Compound": "O=C1NC(=S)N/C1=C\\c1ccc(-c2ccc(N(c3ccccc3)c3ccccc3)cc2)c2ccccc12", "test": "broth dilution", "test system": "ATCC25923", "MIC": "> 1000 µg/mL"}
{"Compound": "O=[N+]([O-])c1ccc(-c2nc3ccccc3[nH]2)cc1", "test": "broth dilution", "test system": "ATCC29213 MSSA", "MIC": "128 µg/mL"}
{"Compound": "CN[C@H](CC(C)C)C(=O)N[C@H]1C(=O)N[C@@H](CC(N)=O)C(=O)N[C@H]2C(=O)N[C@H]3C(=O)N[C@H](C(=O)N[C@H](C(=O)O)c4cc(O)cc(O)c4-c4cc3ccc4O)[C@H](O)c3ccc(c(Cl)c3)Oc3cc2cc(c3O[C@@H]2O[C@H](CO)[C@@H](O)[C@H](O)[C@H]2O[C@H]2C[C@](C)(N)[C@H](O)[C@H](C)O2)Oc2ccc(cc2Cl)[C@H]1O", "test": "broth dilution", "test system": "745524", "MIC": "1 µg/mL"}
{"Compound": "Oc1ccc(-c2nc(-c3ccc(F)cc3)c(-c3ccncc3)[nH]2)cc1", "test system": "NCTC8325", "MIC": "> 30 µM"}
{"Compound": "CC(C)(O/N=C(\\C(=O)N[C@@H]1C(=O)N2C(C(=O)[O-])=C(C[n+]3ccccc3)CS[C@H]12)c1csc(N)n1)C(=O)O", "test": "broth dilution", "test system": "MRSA", "setting": "18 h, clinical isolate", "MIC": "64 µg/mL"}
{"Compound": "COc1cccc(OC)c1C(=O)N[C@@H]1C(=O)N2[C@@H]1SC(C)(C)[C@@H]2C(=O)O", "test system": "129", "setting": "clinical isolate", "MIC": "37.5 µM"}
{"Compound": "Cc1ccc2nc(-c3ccc(Cl)c(Cl)c3)n(Cc3ccccc3)c2c1", "test": "broth dilution", "test system": "ATCC29213 MSSA", "MIC": "32 µg/mL"}
{"Compound": "CCOc1ccc(-c2nc3cc(-c4nc5cc(N6CCN(C)CC6)ccc5[nH]4)ccc3[nH]2)cc1", "test": "broth dilution", "test system": "33591", "setting": "24 h", "MIC": "2 to 4 µg/mL"}
{"Compound": "C[n+]1ccc(/C=C2\\Sc3ccccc3N2CCCN2CCCCC2)c2ccccc21.[I-]", "test": "broth dilution", "test system": "ATCCBAA44", "MIC": "4 µg/mL"}
{"Compound": "O=C(O)CN1C(=O)/C(=C/c2ccc(-c3ccc(N(c4ccccc4)c4ccccc4)cc3)cc2)SC1=S", "test": "broth dilution", "test system": "ATCC25923", "MIC": "3.9 µg/mL"}
{"Compound": "O=C(CCCCCCCC[P+](c1ccccc1)(c1ccccc1)c1ccccc1)Nc1cc(O)c(O)c(O)c1.[Br-]", "test": "broth dilution", "test system": "ATCC43300 MRSA", "setting": "18 h", "MIC": "16 µg/mL"}
{"Compound": "c1ccc2[nH]c(-c3ccncc3)nc2c1", "test": "broth dilution", "test system": "ATCC29213 MSSA", "MIC": "128 µg/mL"}
{"Compound": "C/C=C(\\C)c1cc(O)c(C)c(OC(=O)c2c(C)cc(O)c(Cl)c2O)c1", "test": "broth dilution", "test system": "16339", "MIC": "16 µg/mL"}
{"Compound": "Cc1ccc(C)n1-c1ccc(C(=O)NNC=O)cc1", "test": "broth dilution", "test system": "ATCC11632", "setting": "18 h", "MIC": "16 µg/mL"}
{"Compound": "CC(C)Oc1c(NC(=O)c2ccc(NC(=O)[C@H](CC(N)=O)NC(=O)c3ccc(NC(=O)c4ccc(C#N)cc4)cc3)cc2)ccc(C(=O)Nc2ccncc2)c1O", "test system": "ATCC29213", "MIC": "> 64 µg/mL"}
{"Compound": "O=C(O)c1cn(C2CC2)c2cc(N3CCNCC3)c(F)cc2c1=O", "test": "broth dilution", "test system": "ATCC29213 MSSA", "MIC": "8 µg/mL"}
{"Compound": "CC(C)Oc1c(NC(=O)c2ccc(NC(=O)[C@H](CC(N)=O)NC(=O)c3ccc(NC(=O)C(C)Oc4ccccc4)cc3)cc2)ccc(C(=O)Nc2ccc(C(=O)O)cc2)c1O (stereo partly shown)", "test system": "ATCC29213", "MIC": "> 64 µg/mL"}
{"Compound": "COC1/C=C/OC2(C)Oc3c(C)c(O)c4c(O)c(c5c(nc6cc(C)ccn65)c4c3C2=O)NC(=O)/C(C)=C\\C=C\\C(C)C(O)C(C)C(O)C(C)C(OC(C)=O)C1C (stereo not shown)", "MIC": "≤ 0.06 µg/mL"}
{"Compound": "CC1CCN(CCCN2/C(=C/c3cc[n+](C)c4ccccc34)Sc3ccccc32)CC1.[I-]", "test": "broth dilution", "test system": "ATCCBAA44", "MIC": "2 µg/mL"}
{"Compound": "CC(C)n1nc(-c2ccc3oc(N)nc3c2)c2c(N)ncnc21", "test system": "NCTC8325", "MIC": "> 30 µM"}
{"Compound": "COc1c(C(=O)Nc2ccc(C(=O)O)cc2)ccc2nc(-c3cc(NC(=O)C(CC(N)=O)NC(=O)c4ccc(NC(=O)c5ccc(C#N)cc5)cc4)cn3C)[nH]c12 (stereo not shown)", "test system": "ATCC29213", "MIC": "> 64 µg/mL"}
{"Compound": "CC(=O)NC[C@H]1CN(c2ccc(N3CCOCC3)c(F)c2)C(=O)O1", "test": "broth dilution", "test system": "MRSA NRS119", "setting": "drug-resistant strain", "MIC": "32 µM"}
{"Compound": "CC1(C)S[C@@H]2[C@H](NC(=O)[C@H](N)c3ccccc3)C(=O)N2[C@H]1C(=O)O", "test": "broth dilution", "test system": "16162", "MIC": "16 µg/mL"}
{"Compound": "CCCCCCCC(=O)Oc1c(C)c(O)c(C(=O)/C=C/c2ccccc2)c(OC)c1C", "test": "broth dilution", "test system": "ATCC25923", "MIC": "> 5000 µg/mL"}
{"Compound": "Clc1ccc(Cn2c(-c3ccc(Cl)cc3)nc3ccccc32)cc1", "test": "broth dilution", "test system": "ATCC29213 MSSA", "MIC": "8 µg/mL"}
{"Compound": "CNC(=O)c1ccc(NC(=O)Nc2ccc(Cl)c(C(F)(F)F)c2)cc1", "test system": "NCTC8325", "setting": "24 h", "MIC": "30 µM"}
{"Compound": "O=C(O)CN1C(=O)/C(=C/c2c3ccccc3c(-c3ccc(N(c4ccccc4)c4ccccc4)cc3)c3ccccc23)NC1=S", "test": "broth dilution", "test system": "ATCC6538", "MIC": "> 1000 µg/mL"}
{"Compound": "O=C(O)c1ccc(Nc2ncc3c(n2)-c2ccc(Cl)cc2C(c2c(F)cccc2F)=NC3)cc1", "test system": "NCTC8325", "MIC": "> 30 µM"}
{"Compound": "O=C1NC(=S)N/C1=C\\c1c2ccccc2c(-c2ccc(N(c3ccccc3)c3ccccc3)cc2)c2ccccc12", "test": "broth dilution", "test system": "ATCC25923", "MIC": "> 1000 µg/mL"}
{"Compound": "CC1=NN(CNc2c(O)c(S(=O)(=O)O)cc3ccccc23)C(=O)C1=NNn1c(-c2ccccc2)nc2ccccc2c1=O", "test": "broth dilution", "setting": "24 h", "MIC": "83.7 µM"}
{"Compound": "CC(C)Oc1c(NC(=O)c2ccc(NC(=O)[C@H](CC(N)=O)NC(=O)c3ccc(NC(=O)c4ccc(F)cc4)cc3)cc2)ccc(C(=O)Nc2ccc(C(=O)O)cc2)c1O", "test system": "ATCC29213", "MIC": "2 µg/mL"}
{"Compound": "C=CC1(C)CC(OC(=O)CSc2nc3ccccc3s2)C2(C)C(C)CCC3(CCC(=O)C32)C(C)C1O (stereo not shown)", "MIC": "0.5 µg/mL"}
{"Compound": "CN[C@H](CC(C)C)C(=O)N[C@H]1C(=O)N[C@@H](CC(N)=O)C(=O)N[C@H]2C(=O)N[C@H]3C(=O)N[C@H](C(=O)N[C@H](C(=O)O)c4cc(O)cc(O)c4-c4cc3ccc4O)[C@H](O)c3ccc(c(Cl)c3)Oc3cc2cc(c3O[C@@H]2O[C@H](CO)[C@@H](O)[C@H](O)[C@H]2O[C@H]2C[C@](C)(N)[C@H](O)[C@H](C)O2)Oc2ccc(cc2Cl)[C@H]1O", "test": "broth dilution", "test system": "ATCC6538", "MIC": "0.49 µg/mL"}
{"Compound": "C/C=C(\\C)c1cc(OC(=O)c2c(C)c(Cl)c(O)c(Cl)c2O)c(C)c(O)c1C(=O)O", "test": "broth dilution", "test system": "CCARM3090", "MIC": "64 µg/mL"}
{"Compound": "O=C(O)CN1C(=O)/C(=C/c2ccc(-c3ccc(N(c4ccccc4)c4ccccc4)cc3)c3ccccc23)NC1=S", "test": "broth dilution", "test system": "ATCC25923", "MIC": "> 1000 µg/mL"}
{"Compound": "CN[C@H](CC(C)C)C(=O)N[C@H]1C(=O)N[C@@H](CC(N)=O)C(=O)N[C@H]2C(=O)N[C@H]3C(=O)N[C@H](C(=O)N[C@H](C(=O)O)c4cc(O)cc(O)c4-c4cc3ccc4O)[C@H](O)c3ccc(c(Cl)c3)Oc3cc2cc(c3O[C@@H]2O[C@H](CO)[C@@H](O)[C@H](O)[C@H]2O[C@H]2C[C@](C)(N)[C@H](O)[C@H](C)O2)Oc2ccc(cc2Cl)[C@H]1O", "test": "broth dilution", "test system": "ATCC43300 MRSA", "setting": "18 h", "MIC": "1 µg/mL"}
{"Compound": "CCOc1ccc(-c2nc3ccccc3[nH]2)cc1", "test": "broth dilution", "test system": "ATCC29213 MSSA", "MIC": "256 µg/mL"}
{"Compound": "C/C=C(\\C)c1cc(OC(=O)c2c(O)c(C)c(O)c(Cl)c2/C(C)=C/C)c(C)c(O)c1C(=O)O", "test": "broth dilution", "test system": "16162", "MIC": "32 µg/mL"}
{"Compound": "Clc1ccc(-c2nc3ccccc3n2Cc2ccccc2)cc1Cl", "test": "broth dilution", "test system": "ATCC29213 MSSA", "MIC": "8 µg/mL"}
{"Compound": "NC[C@H]1O[C@H](O[C@H]2[C@H](O)[C@@H](O[C@H]3O[C@H](CO)[C@@H](O)[C@H](N)[C@H]3O)[C@H](N)C[C@@H]2N)[C@H](N)C[C@@H]1O", "test system": "156", "setting": "clinical isolate", "MIC": "12.5 µM"}
{"Compound": "C[C@@H](O)[C@H]1C(=O)N2C(C(=O)O)=C(S[C@H]3C[C@@H](C(=O)N4CC[C@H](NC(=O)CNC(=N)N)C4)N(C)C3)[C@H](C)[C@H]12", "test system": "MRSA", "MIC": "8 µg/mL"}
{"Compound": "CCCCCCCCCCCC(=O)Oc1c(C)c(O)c(C(=O)/C=C/c2ccccc2)c(OC)c1C", "test": "broth dilution", "test system": "ATCC25923", "MIC": "5000 µg/mL"}
{"Compound": "CSc1nc(O)n2nccc2n1", "MIC": "> 128 µg/mL"}
